# According to ChEMBL document CHEMBL3232924, “Synthesis and biological evaluation of novel bis-aromatic amides as novel PTP1B inhibitors” (Bioorg Med Chem Lett, 2014):
# Active and inactive are the calls of the source. No cut-off for these calls is given here.
# How the values were obtained:
# [1] = target: T1, Tyrosine-protein phosphatase non-receptor type 1 (Homo sapiens) (UniProt P18031); assay: Inhibition of PTP1B (unknown origin) using pNPP as substrate at 20 ug/ml
# T1 sequence (whole entry): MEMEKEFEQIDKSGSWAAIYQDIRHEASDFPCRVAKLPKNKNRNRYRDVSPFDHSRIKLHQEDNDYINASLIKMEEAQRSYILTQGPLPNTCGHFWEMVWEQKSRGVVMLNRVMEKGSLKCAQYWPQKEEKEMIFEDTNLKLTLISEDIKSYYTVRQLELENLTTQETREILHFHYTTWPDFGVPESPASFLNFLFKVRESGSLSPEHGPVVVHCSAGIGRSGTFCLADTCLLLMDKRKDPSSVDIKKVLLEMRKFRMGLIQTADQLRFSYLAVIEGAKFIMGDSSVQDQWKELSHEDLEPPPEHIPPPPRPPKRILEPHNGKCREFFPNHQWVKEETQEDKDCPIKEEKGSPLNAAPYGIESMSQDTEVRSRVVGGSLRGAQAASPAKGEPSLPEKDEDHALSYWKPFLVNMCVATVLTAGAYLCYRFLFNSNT
# [2] = target: T2, Tyrosine-protein phosphatase non-receptor type 1 (Homo sapiens, UniProt P18031); assay: Inhibition of PTP1B (unknown origin) using pNPP as substrate
# T2 sequence (P18031 whole entry): T1 sequence (whole entry)
# [3] = target: T3, Tyrosine-protein phosphatase non-receptor type 2 (Homo sapiens, UniProt P17706); assay: Inhibition of TCPTP (unknown origin) using pNPP as substrate
# T3 sequence (P17706 whole entry): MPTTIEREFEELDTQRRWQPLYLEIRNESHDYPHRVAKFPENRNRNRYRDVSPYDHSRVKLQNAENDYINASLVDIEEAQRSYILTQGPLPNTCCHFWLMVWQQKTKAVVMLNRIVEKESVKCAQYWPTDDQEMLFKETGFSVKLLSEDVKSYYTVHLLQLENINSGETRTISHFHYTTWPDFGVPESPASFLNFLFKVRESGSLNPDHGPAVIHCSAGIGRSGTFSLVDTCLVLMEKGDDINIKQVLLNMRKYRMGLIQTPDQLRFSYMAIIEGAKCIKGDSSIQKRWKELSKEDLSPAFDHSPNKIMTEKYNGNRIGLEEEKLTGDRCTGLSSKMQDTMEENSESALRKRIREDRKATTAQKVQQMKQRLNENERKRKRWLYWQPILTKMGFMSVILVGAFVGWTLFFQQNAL
# Homo sapiens = species on record: Homo sapiens; assay: Selectivity ratio of IC50 for TCPTP (unknown origin) to IC50 for PTP1B (unknown origin)
# How it was run: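 Colorimetric assay with pNPP as substrate, run the same way for PTP1B and TCPTP. IC50 was obtained by regression analysis and reported as mean ± SD of three replications. The selectivity ratio is TCPTP IC50 divided by PTP1B IC50.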
# [4] = target: Receptor-type tyrosine-protein phosphatase F (Homo sapiens, UniProt P10586); assay: Inhibition of LAR (unknown origin) using 3-o-methylfluorescein phosphate as substrate at 20 ug/ml
# Receptor-type tyrosine-protein phosphatase F, sequence (P10586 whole entry): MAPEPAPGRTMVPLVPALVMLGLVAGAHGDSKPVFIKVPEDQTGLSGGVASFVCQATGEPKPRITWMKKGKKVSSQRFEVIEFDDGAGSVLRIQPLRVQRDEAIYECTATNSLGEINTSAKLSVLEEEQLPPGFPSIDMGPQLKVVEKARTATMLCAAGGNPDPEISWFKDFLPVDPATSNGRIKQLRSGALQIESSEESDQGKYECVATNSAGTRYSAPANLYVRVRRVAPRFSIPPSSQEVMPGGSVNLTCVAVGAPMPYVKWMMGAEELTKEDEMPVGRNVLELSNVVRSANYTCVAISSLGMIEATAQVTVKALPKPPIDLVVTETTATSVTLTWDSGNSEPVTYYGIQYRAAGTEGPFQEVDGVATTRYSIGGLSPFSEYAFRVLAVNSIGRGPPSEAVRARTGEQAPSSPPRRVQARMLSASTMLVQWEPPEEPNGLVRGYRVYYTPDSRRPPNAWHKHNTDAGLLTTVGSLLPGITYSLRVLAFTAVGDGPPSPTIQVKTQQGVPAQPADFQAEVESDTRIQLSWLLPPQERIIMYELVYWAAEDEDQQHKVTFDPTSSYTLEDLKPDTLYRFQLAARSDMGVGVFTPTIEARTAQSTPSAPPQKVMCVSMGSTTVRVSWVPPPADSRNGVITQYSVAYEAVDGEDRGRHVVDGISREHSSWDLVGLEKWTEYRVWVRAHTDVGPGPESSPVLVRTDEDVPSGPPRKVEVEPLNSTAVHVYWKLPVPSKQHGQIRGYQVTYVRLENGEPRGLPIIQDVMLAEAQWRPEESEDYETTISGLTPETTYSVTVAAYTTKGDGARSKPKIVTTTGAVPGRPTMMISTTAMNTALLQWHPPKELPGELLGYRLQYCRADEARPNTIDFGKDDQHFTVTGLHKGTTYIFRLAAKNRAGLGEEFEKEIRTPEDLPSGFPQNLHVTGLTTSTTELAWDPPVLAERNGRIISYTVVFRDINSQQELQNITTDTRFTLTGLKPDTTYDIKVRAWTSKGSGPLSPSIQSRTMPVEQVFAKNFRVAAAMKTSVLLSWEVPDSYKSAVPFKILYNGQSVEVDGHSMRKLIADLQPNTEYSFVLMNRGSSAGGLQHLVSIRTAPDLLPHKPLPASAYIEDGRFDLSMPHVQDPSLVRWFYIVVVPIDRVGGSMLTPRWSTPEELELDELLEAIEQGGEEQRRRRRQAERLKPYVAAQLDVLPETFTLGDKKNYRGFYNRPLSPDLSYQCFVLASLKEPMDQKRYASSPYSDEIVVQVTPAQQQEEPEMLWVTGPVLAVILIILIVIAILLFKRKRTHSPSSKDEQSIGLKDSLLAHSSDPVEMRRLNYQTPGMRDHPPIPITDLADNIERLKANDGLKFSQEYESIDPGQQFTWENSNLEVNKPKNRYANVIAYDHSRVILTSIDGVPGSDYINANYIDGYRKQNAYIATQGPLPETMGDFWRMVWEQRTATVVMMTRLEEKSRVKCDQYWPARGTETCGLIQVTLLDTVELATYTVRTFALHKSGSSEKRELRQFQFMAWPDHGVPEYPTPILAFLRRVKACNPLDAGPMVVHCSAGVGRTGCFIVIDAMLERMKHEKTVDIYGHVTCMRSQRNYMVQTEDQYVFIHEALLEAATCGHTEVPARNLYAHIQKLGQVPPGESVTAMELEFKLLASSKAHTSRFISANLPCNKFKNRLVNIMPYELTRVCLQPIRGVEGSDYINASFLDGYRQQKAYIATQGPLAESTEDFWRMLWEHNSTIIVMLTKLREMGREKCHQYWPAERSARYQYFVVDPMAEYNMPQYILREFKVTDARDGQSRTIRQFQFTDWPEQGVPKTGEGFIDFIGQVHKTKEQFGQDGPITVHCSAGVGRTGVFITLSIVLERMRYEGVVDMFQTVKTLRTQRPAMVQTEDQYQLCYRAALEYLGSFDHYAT
# [5] = target: T4, Tyrosine-protein phosphatase non-receptor type 6 (Homo sapiens, UniProt P29350); assay: Inhibition of SHP-1 (unknown origin) using 3-o-methylfluorescein phosphate as substrate at 20 ug/ml
# T4 sequence (P29350 whole entry): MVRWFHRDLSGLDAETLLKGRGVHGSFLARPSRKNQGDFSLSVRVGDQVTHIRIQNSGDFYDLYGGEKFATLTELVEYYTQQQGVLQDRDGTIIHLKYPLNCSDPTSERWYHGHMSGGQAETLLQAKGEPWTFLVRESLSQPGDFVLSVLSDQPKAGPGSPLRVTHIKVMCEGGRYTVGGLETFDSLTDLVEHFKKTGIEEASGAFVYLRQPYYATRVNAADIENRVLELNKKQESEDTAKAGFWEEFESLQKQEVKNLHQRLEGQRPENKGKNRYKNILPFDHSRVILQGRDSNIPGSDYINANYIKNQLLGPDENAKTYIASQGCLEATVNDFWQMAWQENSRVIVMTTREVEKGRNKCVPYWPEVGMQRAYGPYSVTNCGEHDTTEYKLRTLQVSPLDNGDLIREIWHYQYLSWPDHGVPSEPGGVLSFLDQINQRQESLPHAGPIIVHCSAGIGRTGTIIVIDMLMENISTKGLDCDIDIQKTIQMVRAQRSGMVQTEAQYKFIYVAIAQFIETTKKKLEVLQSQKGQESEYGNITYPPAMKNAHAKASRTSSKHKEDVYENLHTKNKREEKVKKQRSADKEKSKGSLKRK
# [6] = target: T5, Tyrosine-protein phosphatase non-receptor type 11 (Homo sapiens) (UniProt Q06124); assay: Inhibition of SHP-2 (unknown origin) using 3-o-methylfluorescein phosphate as substrate at 20 ug/ml
# T5 sequence (whole entry): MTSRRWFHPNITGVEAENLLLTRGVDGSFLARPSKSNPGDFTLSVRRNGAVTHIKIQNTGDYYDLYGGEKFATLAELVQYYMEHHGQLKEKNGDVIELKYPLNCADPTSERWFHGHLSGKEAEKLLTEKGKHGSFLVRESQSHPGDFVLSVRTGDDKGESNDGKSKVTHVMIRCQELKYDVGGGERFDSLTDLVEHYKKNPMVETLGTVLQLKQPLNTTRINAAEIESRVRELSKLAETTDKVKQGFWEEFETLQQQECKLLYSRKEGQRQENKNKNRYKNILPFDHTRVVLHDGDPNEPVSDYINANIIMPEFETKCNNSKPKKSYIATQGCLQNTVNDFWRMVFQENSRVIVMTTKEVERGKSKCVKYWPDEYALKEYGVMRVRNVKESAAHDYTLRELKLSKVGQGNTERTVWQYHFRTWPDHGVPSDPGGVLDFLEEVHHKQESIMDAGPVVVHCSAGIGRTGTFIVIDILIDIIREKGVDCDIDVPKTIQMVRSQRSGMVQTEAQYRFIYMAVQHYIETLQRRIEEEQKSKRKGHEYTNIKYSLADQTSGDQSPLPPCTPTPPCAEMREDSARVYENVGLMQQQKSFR
# [7] = target: T1, Tyrosine-protein phosphatase non-receptor type 1 (Homo sapiens); assay: Fast-binding inhibition of PTP1B (unknown origin) using pNPP as substrate
# [8] = target: T1, Tyrosine-protein phosphatase non-receptor type 1 (Homo sapiens); assay: Competitive inhibition of PTP1B (unknown origin) using pNPP as substrate by Lineweaver-Burk plot analysis
# How it was run: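 Kinetic analysis: initial velocities were measured across various pNPP concentrations at several fixed inhibitor concentrations. Inhibition mode was assigned from Lineweaver–Burk double-reciprocal plots.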
# CHO = assay: Inhibition of PTP1B in CHO cells overexpressing human insulin receptor assessed as increase in insulin-stimulated tyrosine phosphorylation of insulin receptor beta at 5 to 20 uM by immunoblot analysis; type: cell-based; details: Cricetulus griseus
# How it was run: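 CHO cells overexpressing human insulin receptor were treated with compound, with DMSO as negative control. Tyrosine-phosphorylated insulin receptor β was detected by immunoblot.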
# [9] = target: T6, Tyrosine-protein phosphatase non-receptor type 2 (Homo sapiens) (UniProt P17706); assay: Inhibition of TCPTP (unknown origin) using pNPP as substrate at 20 ug/ml
# T6 sequence (whole entry): T3 sequence (P17706 whole entry)
# [10] = target: T4, Tyrosine-protein phosphatase non-receptor type 6; assay: Inhibition of SHP-1 (unknown origin) using 3-o-methylfluorescein phosphate as substrate
# How it was run: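 SHP-1 activity was read with 3-O-methylfluorescein phosphate (OMFP) as substrate. IC50 was derived by regression analysis and given as mean ± SD of three replications.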
# [11] = target: T7, Tyrosine-protein phosphatase non-receptor type 11 (Homo sapiens, UniProt Q06124); assay: Inhibition of SHP-2 (unknown origin) using 3-o-methylfluorescein phosphate as substrate
# T7 sequence (Q06124 whole entry): T5 sequence (whole entry)
# How it was run: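 Phosphatase activity was measured with 3-O-methylfluorescein phosphate (OMFP) as substrate, in the same assay format used for SHP-1. IC50 was obtained by regression analysis and reported as mean ± SD of three replicates.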
Compound,inhibition [1] [%],IC50 [2] [µM],inhibition [4] [%],other results
O=C(Nc1ccc(-c2ccc(NC(=O)C3CCN(C(=O)c4ccco4)CC3)cc2)cc1)C1CCN(C(=O)c2ccco2)CC1,94,2.34,< 50,IC50 [3]: 12.4 µM; Ratio IC50 (Homo sapiens): 5.29; inhibition [5]: < 50%; inhibition [6]: < 50%; inhibition [7]: Active; inhibition [8]: Active; inhibition (CHO): Active
O=C(Nc1ccc(-c2ccc(NC(=O)C3CCN(C(=O)c4ccccc4)CC3)cc2)cc1)C1CCN(C(=O)c2ccccc2)CC1,94.1,2.65,< 50,IC50 [3]: 7.62 µM; Ratio IC50 (Homo sapiens): 2.88; inhibition [5]: < 50%; inhibition [6]: < 50%
COc1ccc(C(=O)Nc2ccc(-c3ccc(NC(=O)c4ccc(OC)cc4)cc3)cc2)cc1,11.9,–,–,–
O=C(Nc1ccc(-c2ccc(NC(=O)c3cccs3)cc2)cc1)c1cccs1,38.1,–,–,–
O=C(Nc1ccc(-c2ccc(NC(=O)c3ccc(F)cc3)cn2)cc1)c1ccc(F)cc1,71,5.96,< 50,inhibition [9]: < 50%; IC50 [10]: 17.8 µM
O=C(Nc1ccc(-c2ccc(NC(=O)c3ccc(F)cc3)cc2)cc1)c1ccc(F)cc1,98.6,19,–,–
COC(=O)c1ccc(-c2ccc(N)cc2)cc1,31.5,–,–,–
CC(C)CC(=O)Nc1ccc(-c2ccc(NC(=O)CC(C)C)cn2)cc1,58.1,26.5,–,–
O=C(Nc1ccc(-c2ccc(NC(=O)C3CCCCC3)cn2)cc1)C1CCCCC1,82.1,7.14,< 50,IC50 [3]: 22.9 µM; Ratio IC50 (Homo sapiens): 3.2; inhibition [5]: < 50%; inhibition [6]: < 50%
O=C(Nc1ccc(-c2ccc(NC(=O)[C@@H]3CCCN3)cc2)cc1)[C@@H]1CCCN1,0.7,–,–,–
SODIUM ORTHOVANAD,–,–,–,IC50 [10]: 17.8 µM; IC50 [11]: 34.7 µM
O=C(Nc1ccc(-c2ccc(NC(=O)c3ccco3)cn2)cc1)c1ccco1,86.4,11.1,–,–
COC(=O)c1ccc(-c2ccc(NC(=O)c3ccccc3)cc2)cc1,69.4,10.2,–,–
O=C(Nc1ccc(-c2ccc(NC(=O)C3CCN(C(=O)C4CCCCC4)CC3)cc2)cc1)C1CCN(C(=O)C2CCCCC2)CC1,61,14.6,–,–
O=C(Nc1ccc(-c2ccc(NC(=O)C3CCN(C(=O)c4ccc(F)cc4)CC3)cc2)cc1)C1CCN(C(=O)c2ccc(F)cc2)CC1,95.3,5.04,< 50,inhibition [9]: < 50%; inhibition [5]: < 50%; inhibition [6]: < 50%
CC(C)(C)OC(=O)N1CCC[C@H]1C(=O)Nc1ccc(-c2ccc(NC(=O)[C@@H]3CCCN3C(=O)OC(C)(C)C)cc2)cc1,43.5,–,–,–
O=C(Nc1ccc(-c2ccc(C(=O)Nc3ccccc3)cc2)cc1)c1ccccc1,81.2,4.61,< 50,inhibition [9]: < 50%; inhibition [5]: < 50%; inhibition [6]: < 50%
O=C(Nc1ccccc1)c1ccc(-c2ccc(C(=O)Nc3ccccc3)cc2)cc1,62.8,18.5,–,–
COc1cc(C(=O)Nc2ccc(-c3ccc(NC(=O)c4cc(OC)c(OC)c(OC)c4)cc3)cc2)cc(OC)c1OC,47.4,–,–,–
CC(C)(C)OC(=O)N1CCC(C(=O)Nc2ccc(-c3ccc(NC(=O)C4CCN(C(=O)OC(C)(C)C)CC4)cc3)cc2)CC1,71.1,9.5,< 50,IC50 [3]: 21.2 µM; Ratio IC50 (Homo sapiens): 2.23; IC50 [10]: 18.2 µM; inhibition [6]: < 50%
O=C(Nc1ccc(-c2ccc(NC(=O)C3CCCCC3)cc2)cc1)C1CCCCC1,84.6,12.5,–,–
CC(C)CC(=O)Nc1ccc(-c2ccc(NC(=O)CC(C)C)cc2)cc1,90.7,16.5,–,–
O=C(Nc1ccc(-c2ccc(NC(=O)c3ccco3)cc2)cc1)c1ccco1,–,19.3,< 50,IC50 [3]: 51 µM; Ratio IC50 (Homo sapiens): 2.64; IC50 [10]: 38.8 µM
O=C(Nc1ccc(-c2ccc(NC(=O)c3ccccc3)cn2)cc1)c1ccccc1,83.9,5.37,< 50,IC50 [3]: 26.2 µM; Ratio IC50 (Homo sapiens): 4.87; inhibition [5]: < 50%; inhibition [6]: < 50%
O=C(Nc1ccc(-c2ccc(NC(=O)c3ccccc3)cc2)cc1)c1ccccc1,95.2,12,–,–
O=C(Nc1ccc(F)cc1)c1ccc(-c2ccc(C(=O)Nc3ccc(F)cc3)cc2)cc1,7.92,–,–,–
O=C(Nc1ccc(-c2ccc(NC(=O)C3CCNCC3)cc2)cc1)C1CCNCC1,10.3,–,–,–
CC(C)CC(=O)N1CCC(C(=O)Nc2ccc(-c3ccc(NC(=O)C4CCN(C(=O)CC(C)C)CC4)cc3)cc2)CC1,70,12.2,–,–
